Compounds with a hit are over-represented: about 6% of the library has one in this group of screens.
HUVEC prolif 384 – human endothelial cell proliferation inhibition. HUVEC proliferation, CellTiter-Glo luminescence, 72 h; active compounds read low. viability, % at 10 µM (by protocol). 86,000 tested, 1.1% active;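 active = viability at or below 30%; inactive = viability above 30%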;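 note: 100% = median luminescence of DMSO-only cell control wells on each plate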
H69AR growth 86K – growth inhibitors of human H69AR lung tumor cells | H69AR lung tumor viability, ATP luminescence, 72 h; active compounds read low | viability, % at 10 µM | 85,000 tested, 6% active | AID 598;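 active = viability at or below 40%; inactive = viability above 40%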;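 note: multidrug resistant small cell line overexpressing MRP-1 efflux transporter; 100% = mean luminescence of untreated control wells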
Jurkat viability – cytotoxicity toward Jurkat cells; 56,000 tested, 1.2% active; Jurkat E6.1 viability, ATP luminescence, 48 h; inhibition, % at 4 µM;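 active = inhibition above the mean inhibition of all tested compounds plus 3 SD, cut at about 28% in these data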
Pyk2 oligo antag – Pyk2 (human) oligomerization antagonism; Q293 cells, Pyk2 FERM NanoBiT luminescence; active compounds read low; AID 1347419; 99,000 tested, 0.83% active; z-score (the deposit names both 25 µM and 10 µM); Q14289;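 active = Z-score of -3 or lower, scaled per plate to the spread of control and sample wells; inactive = z-score above -3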;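 note: negative z-score means lost luminescence so less FERM oligomerization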
Lung fibro prol – blocks proliferation of human lung fibroblasts; LL 47 human lung fibroblast viability, ATP luminescence; active compounds read low; viability, % at 10 µM; 85,000 tested, 1.1% active; AID 719;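 active = viability at or below 50% in the single dose screen; inactive = viability above 50%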;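 note: compound exposure lasted 72 h before the ATP readout; 100% = median luminescence of untreated cell-only wells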
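Assay system: human lung fibroblast line LL 47, low passage. Input: 1,150 fibroblasts seeded per well. Times: overnight cell rest, 72 h compound treatment at 37 °C. Evaluation: % viability of median cell-only signal. Technique: luminescent ATP detection, CellTiter-Glo. Control set: cell-only wells, no compound.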
cytoskel mod – alters cytoskeleton assembly in HUVEC cells; HUVEC TNFa F-actin phalloidin imaging, high content; inhibition, % at 2 µM; 91,000 tested, 0.18% active;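 active = inhibition above the batch mean plus 3 SD and confirmed as a hit by visual image inspection, cut at about 30% in these data, passing the limit was not always enough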
Starred values were filed as active, the others as inactive; . = no result shown.

SMILES	HUVEC prolif 384	H69AR growth 86K	Jurkat viability	Pyk2 oligo antag	Lung fibro prol	cytoskel mod
COC(=O)c1ccc(NC(=O)c2ccc3c(c2)OCO3)cc1	90	79	-2	0.16	95	11
CC(=O)c1cccc(NC(=O)CSCc2ccccc2)c1	.	.	.	-0.89	.	-6
N#CC1=C(N)OC(c2ccccc2)=C(C#N)C1c1ccc2c(c1)OCO2 (centres undefined)	95	98	1	-1.2	94	0
CCN(CC)c1cc(C)c2cc(NC(=O)CNC(C)=O)ccc2n1	.	.	.	-0.64	.	-2
Cn1c(COc2ccc3ccccc3c2)nnc1SCC(=O)OC1CCCCC1	68	89	.	0.38	104	-4
Cc1ccc(S(=O)(=O)NNC(=O)C(O)(c2ccccc2C)c2ccccc2C)cc1	.	.	.	-1.1	.	.
CCCC1C2CN(C(C)C)CC=C2C(C#N)=C(N)C1(C#N)C#N (centres undefined)	94	21*	-2	-0.18	97	27
Cc1ccc(S(=O)(=O)Cn2nnnc2C(C(C)C)N2CCN(c3nc4ccccc4s3)CC2)cc1 (centres undefined)	85	27*	.	-0.26	92	22
N#Cc1c(N2CCN(C(=O)c3ccccc3Cl)CC2)nc(-c2ccccc2)c2c1CCCC2	.	.	.	-1.1	.	10
CCN(CC)c1ccc2c(Cl)cc(=O)oc2c1	.	.	.	.	.	0
Cc1nn(-c2ccccc2)c2[nH]c(=O)c(CNc3ccc(N4CCOCC4)cc3)cc12	76	18*	-4	-1.1	94	-8
COc1ccc(Br)cc1C(=O)Nc1cccc(-c2nnc(-c3ccco3)o2)c1	47	8.6*	-5	-1.2	114	.
CCOC(=O)c1c(C)oc2c1c(C(c1cccnc1)N1CCN(C)CC1)c(O)c1ccccc12 (centres undefined)	8.4*	2.1*	6	.	51	.
Cc1ccc(O)c(C(=O)CC(=O)c2cccc(F)c2)c1	15*	13*	6	-0.84	70	.
CCCOc1ccc(/C=C/C(=O)Nc2ccc([N+](=O)[O-])cc2C)cc1	.	.	.	0.45	.	32
COc1cc(C(=O)NCc2ccc(-c3nc4ccccc4o3)cc2)cc(OC)c1OC	38	64	2	0.09	45*	25
c1ccc(-c2nnc(-c3ccccn3)nn2)nc1	80	44	.	.	100	.
COc1ccc(/C=N/n2cnc3c([nH]c4ccc(Br)cc43)c2=O)cc1CN1CCOCC1	23*	3.7*	.	.	8.7*	5
Cc1csc(NC(=O)CSc2nsc(SCC(=O)Nc3nc(C)cs3)c2C#N)n1	.	.	.	-4.4*	.	-18
COc1cccc(/C(O)=C2/C(=O)C(=O)N(Cc3cccnc3)C2c2ccco2)c1 (centres undefined)	97	91	.	-0.52	98	-16
CCCNC(=O)Cn1c(=O)oc2ccccc21	101	97	.	-0.26	95	.
C=CCOc1ccc2ccccc2c1CNc1ncn[nH]1	99	72	6	0.05	91	-2
O=C(CSc1nc(-c2ccco2)cc(C(F)(F)F)n1)Nc1ccccc1C(F)(F)F	63	26*	.	-0.44	69	-29
COc1cc(-c2c(C#N)c(N)nc3c2CCCC3)cc(OC)c1OC	78	67	-2	0.1	85	10
O=C(CCN1Cc2ccccc2C1)c1ccc2c(c1)OCCO2	98	1.0*	-2	-0.72	79	-20
O=C(CN1CCOCC1)NCC12CC3CC(CC(C3)C1)C2	99	95	2	0.21	95	-9
C#CCn1c(S(=O)(=O)Cc2ccccc2Cl)nc(-c2ccccc2)c1-c1ccccc1	.	.	.	-3.5*	.	-20
O=C1c2ccsc2SCCN1Cc1c(Cl)cccc1Cl	79	95	.	-0.91	93	-5
Cc1cccc(CN2CCN(C(=O)CCl)CC2)c1	.	.	.	0.86	.	.
O=C(CSc1n[nH]c(-c2ccccc2O)n1)N1CCCc2ccccc21	53	25*	62*	-0.99	100	-20
